Tb MetRS inh – T. brucei MetRS inhibitors, primary screen, biochemical, luminescence. methionyl-tRNA synthetase (Trypanosoma brucei brucei). inhibition, % at 11.9 µM. purified T. brucei MetRS, ATP depletion, Kinase-Glo luminescence. 360,000 compounds, 0.4% hits;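 active = inhibition above a per-plate cutoff of the control wells' mean inhibition plus 3 SD, cut at about 5.5% in these data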;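 note: 0% = DMSO wells median and 100% = median of wells with control inhibitor compound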
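System: purified T. brucei MetRS enzyme / Detection: Kinase-Glo luciferase luminescence reporting remaining unconsumed ATP / Medium: HEPES buffer with MgCl2, KCl, DTT, spermine, BSA, pyrophosphatase / Replication: singlicate, one well per compound / Evaluation: percent inhibition relative to median high and low control wells / Schedule: 2 h aminoacylation at 25 °C after 15 min preincubation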
IDE act – human IDE activators in live cells, primary screen, fluorescence polarization, HEK cells, FAbeta-B substrate | Insulin-degrading enzyme (Homo sapiens), P14735 | FAbeta-B cleavage; 0% vehicle, 100% cell-free pure enzyme wells | activation, % at 5.96 µM | 340,000 compounds, 0.073% hits | AID 493087, 2011;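 active = activation above the mean of all tested compounds plus 3 SD, set per screening campaign, cut at about 17% in these data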
Target sequence (P14735 whole entry, looked up): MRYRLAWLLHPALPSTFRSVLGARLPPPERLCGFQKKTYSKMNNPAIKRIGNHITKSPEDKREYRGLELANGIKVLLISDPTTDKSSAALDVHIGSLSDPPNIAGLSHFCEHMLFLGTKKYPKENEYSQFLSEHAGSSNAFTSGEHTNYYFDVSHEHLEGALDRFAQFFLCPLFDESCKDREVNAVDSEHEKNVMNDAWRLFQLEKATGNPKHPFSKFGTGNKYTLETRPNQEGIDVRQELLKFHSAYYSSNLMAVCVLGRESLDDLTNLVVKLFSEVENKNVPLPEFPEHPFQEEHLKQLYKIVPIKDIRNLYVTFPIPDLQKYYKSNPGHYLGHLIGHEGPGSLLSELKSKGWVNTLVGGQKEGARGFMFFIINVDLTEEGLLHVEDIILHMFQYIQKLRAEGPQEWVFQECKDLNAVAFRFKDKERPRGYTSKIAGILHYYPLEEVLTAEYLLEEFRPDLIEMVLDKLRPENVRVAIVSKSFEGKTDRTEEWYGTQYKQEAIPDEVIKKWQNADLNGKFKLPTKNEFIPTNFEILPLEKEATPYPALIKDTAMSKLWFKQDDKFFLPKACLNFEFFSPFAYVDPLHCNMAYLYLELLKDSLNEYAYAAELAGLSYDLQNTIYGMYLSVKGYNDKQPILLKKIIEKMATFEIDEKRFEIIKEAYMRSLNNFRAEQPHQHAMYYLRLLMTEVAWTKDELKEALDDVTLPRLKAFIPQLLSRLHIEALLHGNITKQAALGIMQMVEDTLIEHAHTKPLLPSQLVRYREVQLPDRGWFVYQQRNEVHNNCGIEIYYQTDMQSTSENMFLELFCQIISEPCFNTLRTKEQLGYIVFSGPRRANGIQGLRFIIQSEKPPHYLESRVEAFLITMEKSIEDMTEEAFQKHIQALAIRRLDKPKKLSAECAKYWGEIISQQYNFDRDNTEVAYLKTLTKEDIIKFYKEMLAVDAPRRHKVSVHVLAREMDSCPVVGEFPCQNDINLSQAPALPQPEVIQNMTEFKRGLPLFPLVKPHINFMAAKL
Yeast superoxide – reduction of superoxide in aged yeast, primary screen, HTS; S. cerevisiae aged cells, superoxide DHE fluorescence; stronger effect = lower value; superoxide response (% of plate mean), % at 10 µM; 330,000 compounds, 0.18% hits; AID 2690, 2010;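 active = superoxide response under a set limit, about three screen SD below normal, cut at about 65% in these data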;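 note: yeast aged for seven days with compound at 30 °C before DHE staining; 100% = average MFI of all compound-treated wells on the plate with controls excluded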
HDAC3 inhib – HDAC3 deacetylase inhibitors, primary screen, biochemical, fluorescence, cell-free homogeneous. Histone deacetylase 3 (Homo sapiens), O15379. recombinant HDAC3, fluorogenic peptide/trypsin coupled. inhibition, % at 8.3 µM. 320,000 compounds, 0.15% hits; in the data active = inhibition above about 26%, passing the limit was not always enough
IDE inh – human IDE inhibitors in live cells, primary screen, fluorescence polarization, HEK cells, FAbetaB substrate. AID 434962, 2010. FAbetaB cleavage. Insulin-degrading enzyme (Homo sapiens), P14735. inhibition, % at 5.59 µM. 320,000 compounds, 0.41% hits;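 active = percent inhibition above the average of all tested compounds plus 3 SD, set per screening campaign, cut at about 16% in these data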;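 note: IDE supplied by intact live HEK cells; FP after avidin binding of uncleaved biotin substrate so inhibition keeps polarization high; 0% = DMSO wells and 100% = 60 µM reference IDE inhibitor Ii1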
Efflux pump mplx – inhibitors of Candida efflux pumps in yeast, primary screen, S. cerevisiae, Nile Red, multiplex; S. cerevisiae Candida pump triplex; inhibition, % at 10 µM; AID 485275, 2010; 330,000 compounds, 0.44% hits;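 active = plate passing quality check with inhibition over a set limit, or well fluorescence over plate mean plus 4 SD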;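 note: Nile Red retained in pooled yeast measured as flow cytometry median fluorescence; 0% = buffer negative control and 100% = Enniatin B positive control; higher means more Nile Red kept so more efflux inhibition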
IDE inh confirm – human IDE inhibitors in live cells, confirmation, fluorescence polarization, HEK cells, FAbetaB substrate. shares compounds with IDE inh. FAbetaB cleavage. inhibition, % at 5.59 µM. 1,200 compounds, 51% hits. AID 435028, 2010;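 active = mean inhibition across triplicate wells above the cutoff set by the earlier primary insulin-degrading enzyme screen, cut at about 16% in these data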;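 note: 0% = DMSO wells and 100% = 60 µM reference IDE inhibitor Ii1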
HEK cytotox – cytotoxicity in HEK cells, cytotoxicity control for IDE inhibitor project, cell-based, luminescence. inhibition, % at 5.59 µM. 1,200 compounds, 28% hits. AID 449730, 2010. HEK293 cytotoxicity, ATP luminescence. shares compounds with IDE inh; in the data active = inhibition above about 22%;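 note: 0% = vehicle wells and 100% = reference cytotoxic drug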
Cmpd fluor yeast – compound fluorescence in yeast efflux pump counter-screen; shares compounds with Efflux pump mplx; S. cerevisiae AD/pABC3, flow cytometry; fluorescence ratio to DMSO, % at 10 µM; 1,700 compounds, 4% hits;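 active = fluorescence ratio to DMSO above its plate's cutoff, the plate mean ratio plus 5 SD, cut at about 210% in these data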;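 note: unstained yeast with no Nile Red so the signal is compound autofluorescence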
CaMdr1 efflux inh – inhibitors of Candida albicans Mdr1 efflux, confirmation, flow cytometry, singleplex, Cherry Pick1 set. shares compounds with Efflux pump mplx. S. cerevisiae AD/CaMDR1, Nile Red efflux. inhibition, % at 10 µM. 1,700 compounds, 1% hits; in the data active = inhibition above about 26%;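 note: 0% = DMSO vehicle and 100% = reference inhibitor; higher means more Nile Red retained so more efflux inhibition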
CaCdr2 efflux inh – inhibitors of Candida albicans Cdr2 efflux pump, confirmation, S. cerevisiae AD/CaCDR2, flow cytometry, cherry pick 1, singleplex. shares compounds with Efflux pump mplx. Nile Red retention. Nile Red retention ratio vs DMSO, % at 10 µM. 1,700 compounds, 4% hits. AID 588520, 2011; in the data active = Nile Red retention ratio vs DMSO above about 190%;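 note: higher ratio means more blocking of Cdr2 efflux of the dye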
CaCdr1 efflux inh – inhibitors of Candida albicans Cdr1 efflux pump, confirmation, S. cerevisiae AD/CaCDR1, flow cytometry, cherry pick 1, singleplex; shares compounds with Efflux pump mplx; 1,700 compounds, 1% hits; inhibition, % at 10 µM; Nile Red efflux;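 active = inhibition above the screen-wide mean plus twice its standard deviation, cut at about 32% in these data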
TbMetRS confirm – T. brucei MetRS inhibitors, confirmation, biochemical, luminescence. T. brucei MetRS enzyme, luminescence (ATP depletion). 1,400 compounds, 93% hits. AID 624412, 2012. shares compounds with Tb MetRS inh. inhibition, % at 11.9 µM; in the data active = inhibition above about 7%
Jurkat cytotox – Jurkat T cell cytotoxicity, cytotoxicity control for T. brucei MetRS inhibitor project, luminescence, high throughput | Jurkat cells viability, ATP luminescence | inhibition, % at 8.3 µM | 1,400 compounds, 12% hits | shares compounds with Tb MetRS inh; in the data active = inhibition above about 15%;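 note: 0% = vehicle and 100% = reference inhibitor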
TbMetRS FP orth – T. brucei MetRS inhibitors, orthogonal assay for T. brucei MetRS inhibitor project, biochemical, fluorescence polarization | shares compounds with Tb MetRS inh | purified T. brucei MetRS | inhibition, % at 11.9 µM | 1,400 compounds, 44% hits | AID 651607, 2012; in the data active = inhibition above about 17%;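 note: 0% = vehicle wells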
Numbers without * were called inactive; · = not tested or not shown; + = active, no number. The list is not random: actives were taken first. Their share in the collection is about 1.4%.

SMILES	Tb MetRS inh	IDE act	Yeast superoxide	HDAC3 inhib	IDE inh	Efflux pump mplx	IDE inh confirm	HEK cytotox	TbMetRS confirm	Jurkat cytotox	TbMetRS FP orth	others
S=C(Nc1ccccc1)Nc1nc2ccccc2n1CCOc1ccccc1	18.2*	-22.4	125.2	1.9	28.5*	0.2	18.1*	7.1	4.9	-0.3	3.0
Cc1cc(/C=C\c2ccc3cc(N(C)C)ccc3[n+]2C)c(C)n1-c1ccccc1	-0.5	-44.5	158.5	15.4	25.6*	17.3*	85.1*	116.9*	·	·	·	Cmpd fluor yeast=+;CaMdr1 efflux inh=37.9*;CaCdr2 efflux inh=269.7*;CaCdr1 efflux inh=19.9
COc1ccccc1NS(=O)(=O)c1cc(NC(=O)C(C)C)ccc1N1CCCCC1	0.0	-0.7	92.1	13.3	0.2	0.0	·	·	·	·	·
COCCN1C(=O)/C(=C/c2ccc(N3CCCC3)cc2C)SC1=S	-0.6	-25.1	113.9	-5.9	48.8*	2.2*	57.2*	14.9	·	·	·	Cmpd fluor yeast=318.0*;CaMdr1 efflux inh=0.8;CaCdr2 efflux inh=128.7;CaCdr1 efflux inh=0.3
Cc1ccc2nc(/C(C#N)=C/c3ccc(-c4ccccc4C(=O)O)o3)[nH]c2c1	6.0*	-73.7	89.3	7.1	85.3*	0.2	115.1*	12.7	21.7*	4.2	4.0
Cc1ccc(C2=NNC3(CCOC(C)(C)C3)S2)cc1 (stereo unspecified)	-0.8	-6.6	95.4	-4.9	-3.4	-0.1	·	·	·	·	·
CC(C)(O)CN(CCCNC(=S)Nc1ccccc1)C(=S)Nc1ccccc1	-0.3	4.5	·	·	·	·	·	·	·	·	·
CCS(=O)(=O)N1CCC(C(=O)Oc2ccc(C(=O)OC)cc2)CC1	0.0	-0.8	103.8	3.6	4.1	-0.1	·	·	·	·	·
Clc1ccc2[nH]c3c(NCCN4CCOCC4)ncnc3c2c1	42.3*	-3.1	97.2	-2.5	19.4*	-0.1	3.7	15.8	62.0*	3.4	26.4*
CC(CN1CCCCC1)C(=O)NNC(=O)C12CC3CC(CC(C3)C1)C2 (stereo unspecified)	-0.7	4.5	109.7	3.0	5.6	-0.1	·	·	·	·	·
